Measured values as given in article PMC6178977 (Advanced functional materials, 2017).

Tests used:
[1] = test system: HCT116 cells; assay: In vitro cytotoxicity, 72 h treatment; type: cell-based; details: Homo sapiens, HCT-116, 72 h
[2] = test system: Colo 205 cells; assay: In vitro cytotoxicity, 72 h treatment; type: cell-based; details: Homo sapiens, COLO 205, 72 h
[3] = test system: subcutaneous HCT-116 xenograft; assay: Tumor regression in subcutaneous HCT-116 xenograft model; type: in vivo, mice
[4] = cited from earlier work
[5] = Pyrene fluorescence assay; type: physicochemical
Procedure, shortened: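 Pyrene served as fluorescent probe across a dilution series of polypeptide or conjugate. The I₁/I₃ ratio (370−373 nm peak over 381−384 nm peak) was plotted against polypeptide concentration. CAC was taken from the sigmoidal transition, which reflects nanoparticle disassembly and release of pyrene into the aqueous phase.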

In the case of Nc1ccn([C@@H]2O[C@H](CO)[C@@H](O)C2(F)F)c(=O)n1 [GEM, gemcitabine], the IC50 [1] is reported as 4.1 nM, the IC50 [2] is reported as 46.4 nM and the “tumor volume lower than PBS treated animals” value ([3]; 12 days after treatment) is reported as ~ 3 fold. For the same compound, the median survival time ([3]; HCT-116 xenograft, 25 mg.kg^−1 day 0, 2, 4, Kaplan–Meier, n=6) was 21 days and the plasma half-life [4] was ~ 10 minutes.

In the case of (VPGAG)160–(YG)6–(CGG)8 [ATBP], the “CAC (critical aggregation concentration)” value [5] is reported as 3.6 µM.
